Results on six molecules are retold here after ChEMBL document CHEMBL1926567, “Triterpenoids as inhibitors of erythrocytic and liver stages of Plasmodium infections” (Bioorg Med Chem, 2011).

The subject of data set [1] is Plasmodium falciparum. The experiment in a line: Antimalarial activity against chloroquine-resistant Plasmodium falciparum Dd2 infected in erythrocytes after 48 hrs by SYBR green 1-based fluorescence assay. Type of data set: functional, organism-based. The settings on record: Dd2, 48 h. In short, it runs like this: (§1)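 P. falciparum (3D7 or Dd2) grown in fresh human erythrocytes in RPMI 1640 with 25 mM HEPES, 6.8 mM hypoxanthine and 10% AlbuMAX II, at 37 °C under 5% O2, 3–5% CO2 and N2. Ring-stage cultures at 1% parasitaemia and 2% haematocrit were exposed in duplicate to 0.156–100 µg/mL (from DMSO stocks) for 48 h at 37 °C. SYBR Green I lysis buffer was then added for 1 h in the dark; fluorescence read at ex 485/em 535 nm. IC50 is the mean of three independent experiments.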

The test system of a further data set is Hepatocyte. As to the kind of experiment: Cytotoxicity against mouse primary hepatocytes at 15 uM after 24 hrs by alamar blue fluorescence assay. Type of data set: cell-based. In short, it runs like this:
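Mouse primary hepatocytes incubated with compounds for 24 h, then with AlamarBlue-containing medium for 1 h before fluorescence reading. Signal normalized to cells treated with 500 μM H2O2 as positive control and compared with a DMSO control at the amount present in the highest drug concentration.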
In general terms: The colour change of resazurin is a common sign of viable cells or microbes.

The test system of data set [2] is Plasmodium falciparum. The experiment in a line: Antimalarial activity against chloroquine-sensitive Plasmodium falciparum 3D7 infected in erythrocytes after 48 hrs by SYBR green 1-based fluorescence assay. Type of data set: functional, organism-based. The conditions noted are these: 3D7, 48 h. In outline: as §1
For data set [3], the system named is Plasmodium berghei. As to the kind of experiment: Antimalarial activity against transgenic Plasmodium berghei expressing PbGFP-Luc-con infected in human HuH7 cells assessed as reduction of parasite motility at 15 uM by luciferase based assay. Type of data set: functional, organism-based. The conditions noted are these: Huh-7.
Data set [4] has as its system Plasmodium berghei. The experiment in a line: Antimalarial activity against transgenic Plasmodium berghei expressing PbGFP-Luc-con infected in human HuH7 cells assessed as reduction of intracellular liver stage development at 15 uM by luciferase based assay. Type of data set: functional, organism-based. The settings on record: Huh-7.
Data set [5] is described as follows: Selectivity index, ratio of IC50 for human MCF7 cells to IC50 for chloroquine-sensitive Plasmodium falciparum 3D7. Type of data set: toxicity, cell-based. The settings on record: read-out: Ratio IC50. In outline: (§2)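 MCF-7 cells were grown in RPMI 1640 with 10% heat-inactivated horse serum and 2 mM L-glutamine. Cells (2×10^4 per well) were exposed to increasing compound concentrations for 24 h at 37 °C, then given MTT for 4 h and SDS overnight; OD read at 550 nm (ref 630 nm). Growth-inhibition IC50 from three experiments.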

Data set [6] has as its system Plasmodium berghei. The experiment in a line: Antimalarial activity against transgenic Plasmodium berghei expressing PbGFP-Luc-con infected in human HuH7 cells assessed as reduction of parasite invasion at 15 uM by luciferase based assay. Type of data set: functional, organism-based. The settings on record: Huh-7.
A further data set has as its system MCF7. The experiment in a line: Cytotoxicity against human MCF7 cells after 24 hrs by MTT assay. The settings on record: MCF7, 24 h. Type of data set: cell-based. In short, it runs like this:
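MCF-7 cells grown in RPMI 1640 with 10% heat-inactivated horse serum and 2 mM L-glutamine at 37 °C, 5% CO2. 2×10^4 cells/well exposed to increasing compound concentrations for 24 h. MTT added for 4 h, then 10% SDS overnight; OD at 550 nm (reference 630 nm). Percent growth inhibition calculated relative to cell and medium controls; IC50 given as mean ± SD of three experiments.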
(In general: Tetrazolium dyes change colour on reduction, which living cells bring about.)

The nature of data set [7]: Selectivity index, ratio of IC50 for human MCF7 cells to IC50 for chloroquine-resistant Plasmodium falciparum Dd2. Type of data set: toxicity, cell-based. The conditions noted are these: read-out: Ratio IC50. In short, it runs like this:
as §2

In a further data set the test system is Huh-7. As to the kind of experiment: Cytotoxicity against human HuH7 cells at 15 uM by alamar blue fluorescence assay. Type of data set: cell-based. The conditions noted are these: huh-7, 15 µM. In short, it runs like this: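 Huh-7 cells cultured in RPMI 1640 with 10% FCS and 10 mM HEPES pH 7 at 37 °C, 5% CO2. Cells seeded the day before, exposed to compounds (1, 5, 15 uM) and infected in parallel with the liver-stage assay. Viability read as AlamarBlue fluorescence (cell confluency), compared with DMSO controls; three independent measurements.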

Data set [8] concerns Plasmodium berghei. The experiment in a line: Antimalarial activity against liver stage of transgenic Plasmodium berghei expressing PbGFP-Luc-con infected in human HuH7 cells at 1 to 15 uM after 48 hrs by bioluminescence method. Type of data set: functional, organism-based. The conditions noted are these: Huh-7. In outline:
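Huh-7 human hepatoma cells (12×10^3/well) seeded the day before; compounds at 1, 5 and 15 uM added 1 h before sporozoites of luciferase-expressing P. berghei PbGFP-Luc_con, freshly dissected from infected female Anopheles stephensi salivary glands. Plates centrifuged 1700g for 5 min after sporozoite addition. Luminescence read 48 h post-infection versus DMSO controls. Primaquine positive control; three independent measurements.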

Data set [9] has as its system Plasmodium falciparum. The experiment in a line: Ratio of balsaminol-F IC50 to compound IC50 for chloroquine-sensitive Plasmodium falciparum 3D7. Type of data set: functional.
The subject of data set [10] is Plasmodium falciparum. The experiment in a line: Ratio of balsaminol-F IC50 to compound IC50 for chloroquine-resistant Plasmodium falciparum Dd2. Type of data set: functional.

The structures appear in SMILES notation. The source made the active and inactive calls. The calls are words filed in the database; no cut-off is given here.

The term IC50 denotes the concentration at which inhibition is half-maximal. Read a low IC50 as higher potency. On to `CC(C)=C[C@H](O)C[C@@H](C)[C@H]1CC[C@@]2(C)[C@@H]3[C@@H](O)C=C4[C@@H](CC[C@H](O)C4(C)C)[C@]3(C)CC[C@]12C` (relative stereo) [BALSAMINOL F], for which the half-inhibitory concentration (IC50) in the data set with Plasmodium falciparum [1] came out at 20 µM; with Plasmodium falciparum [2], 18 µM; in the data set with MCF7 it was 27.3 µM. Also, the Activity entry in the data set with Hepatocyte and with Huh-7 was “Toxic” in each case. Also, the result in the data set on Plasmodium berghei [3] and with Plasmodium berghei [6] was inactive. Moreover, the outcome in the data set on Plasmodium berghei [4] and in the data set on Plasmodium berghei [8] was Active. The values for the selectivity ratio in data set [5] and in data set [7] were 1.5 and 1.4, respectively.
In the case of `CO[C@H]1C=C2[C@@H](CC[C@H](O)C2(C)C)[C@]2(C)CC[C@]3(C)[C@@H]([C@H](C)CC(C=C(C)C)O[C@@H]4O[C@H](CO)[C@@H](O)[C@H](O)[C@H]4O)CC[C@@]3(C)[C@H]12` (some centres not stated) [KUGUAGLYCOSIDE A], the results for the IC50 with Plasmodium falciparum [1], with Plasmodium falciparum [2] and in the data set with MCF7 were 4.7 µM, 3.9 µM and 13.5 µM, respectively. Moreover, the selectivity ratio was 3.5 in data set [5] and 2.9 in data set [7].
Take `CC(C)=C[C@@H](C[C@@H](C)[C@H]1CC[C@@]2(C)[C@@H]3[C@@H](OC(=O)c4ccccc4)C=C4[C@@H](CC[C@H](OC(=O)c5ccccc5)C4(C)C)[C@]3(C)CC[C@]12C)OC(=O)c1ccccc1` [TRIBENZOYLBALSAMINOL F]: the figures for the IC50 in the data set on Plasmodium falciparum [1], in the data set with Plasmodium falciparum [2] and with MCF7 were 68.4 µM, 57.3 µM and greater than 133 µM, respectively. The figures for the selectivity ratio in data set [5] and in [7] were greater than 2.3 and greater than 2, respectively. Further, the outcome in the data set on Plasmodium berghei [8] was Active.
For `CC(=O)O[C@H]1C=C2[C@@H](CC[C@H](OC(C)=O)C2(C)C)[C@]2(C)CC[C@]3(C)[C@@H]([C@H](C)C[C@H](C=C(C)C)OC(C)=O)CC[C@@]3(C)[C@H]12` [TRIACETYLBALSAMINOL F], the results for the half-maximal inhibitory concentration (IC50) with Plasmodium falciparum [1], with Plasmodium falciparum [2] and in the data set with MCF7 were 0.4 µM, 0.8 µM and greater than 133 µM, respectively. The Activity entry with Hepatocyte and in the data set on Huh-7 was “Non-toxic” in each case. Besides, the “Ratio IC50” value in the data set on Plasmodium falciparum [9] was 22.5; in the data set with Plasmodium falciparum [10] it was 50. The outcome with Plasmodium berghei [3] and in the data set with Plasmodium berghei [6] was inactive. The outcome in the data set with Plasmodium berghei [4] and in the data set on Plasmodium berghei [8] was Active. For the same molecule, the selectivity ratio in [5] is greater than 162; in [7], greater than 343.
Take `CC(C)=C[C@H](O)C[C@@H](C)[C@H]1CC[C@@]2(C)[C@@H]3[C@@H](O[C@@H]4O[C@H](CO)[C@@H](O)[C@H](O)[C@H]4O)C=C4[C@@H](CC[C@H](O)C4(C)C)[C@]3(C)CC[C@]12C` [BALSAMINOSIDE C]: the 50% inhibitory concentration (IC50) in the data set with Plasmodium falciparum [1] is 7.2 µM; in the data set on Plasmodium falciparum [2], 3.4 µM; with MCF7 it was 23.9 µM. Besides, the selectivity ratio was 7 in [5] and 3.3 in data set [7]. Further, the outcome in the data set on Plasmodium berghei [8] was Active.
`CC(C)=C[C@H](O)C[C@@H](C)[C@H]1CC[C@@]2(C)[C@@H]3[C@@H](O[C@@H]4O[C@H](CO)[C@@H](O)[C@@H](O)[C@H]4O)C=C4[C@@H](CC[C@H](O)C4(C)C)[C@]3(C)CC[C@]12C` (relative stereo) [BALSAMINOSIDE B]: the IC50 was found to be 6.3 µM in the data set with Plasmodium falciparum [1], 2.9 µM in the data set with Plasmodium falciparum [2] and 14.2 µM with MCF7. The Activity entry in the data set on Hepatocyte and in the data set with Huh-7 was “Toxic” each time. The outcome in the data set with Plasmodium berghei [3] and with Plasmodium berghei [6] was inactive. For the same molecule, the result in the data set on Plasmodium berghei [4] and with Plasmodium berghei [8] was Active. The results for the selectivity ratio in data set [5] and in [7] were 4.8 and 2.3, respectively.
